Shown are actives, neighbours in structure and some others; about 3.8% of the full set was active somewhere.
NPY-Y2 antag: blocks the human neuropeptide Y Y2 receptor; P49146; NPY-Y2 expressing cells, antagonist mode; inhibition, % at 2.7 µM; actives 0.99% (n = 140,000); in the data active means inhibition above about 17%;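 further: 0% = vehicle with agonist challenge and 100% = reference antagonist with challenge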
NPY-Y2 PAM-ag: human NPY-Y2 potentiation or agonism, primary screen; activation, % at 3.6 µM; actives 0.45% (n = 220,000); cells expressing NPY-Y2, potentiator/agonist read-out; in the data active means activation above about 27%;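 further: cells stimulated with NPY near EC25 plus isoproterenol at EC100; 0% = vehicle plus submaximal agonist and 100% = vehicle plus saturating agonist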
Insulin prom inh: TRM-6 insulin promoter activity inhibition | TRM-6 cells, insulin promoter-eGFP reporter, imaging; reporter expression induced with tamoxifen | inhibition, % at 2 µM | actives 0.9% (n = 130,000) | AID 1273;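 active means inhibition above the mean plus 3 SD, with well images judged a real hit on visual review, cut at about 60% in these data, passing the limit was not always enough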
RAM network inh: inhibitors of the yeast RAM network. inhibition, % at 50 µM. actives 1.8% (n = 190,000). AID 868. S. cerevisiae dse1pr::URA3 reporter, 5-FOA growth OD615, 2 d; analog-sensitive cbk1-as2 kinase mutant strain;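 active means inhibition above a set limit, 3 SD over mean compound inhibition, cut at about 8.4% in these data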;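 further: 0% = DMSO-only wells with no growth and 100% = 10 µM 1-NA-PP1 full growth; inhibition rescues growth on 5-FOA so higher OD means more RAM inhibition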
NPY1 pot ag: human NPY-Y1 potentiation or agonism, primary screen | P25929 | NPY-Y1 expressing cells, potentiator/agonist activation | activation, % at 3.6 µM | actives 0.37% (n = 220,000) | AID 1304; in the data active means activation above about 33%, passing the limit was not always enough;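 further: cells stimulated with NPY at EC10 then isoproterenol at EC100; 0% = low agonist plus stimulus and 100% = saturating agonist plus stimulus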
Target sequence (P25929 whole entry, looked up): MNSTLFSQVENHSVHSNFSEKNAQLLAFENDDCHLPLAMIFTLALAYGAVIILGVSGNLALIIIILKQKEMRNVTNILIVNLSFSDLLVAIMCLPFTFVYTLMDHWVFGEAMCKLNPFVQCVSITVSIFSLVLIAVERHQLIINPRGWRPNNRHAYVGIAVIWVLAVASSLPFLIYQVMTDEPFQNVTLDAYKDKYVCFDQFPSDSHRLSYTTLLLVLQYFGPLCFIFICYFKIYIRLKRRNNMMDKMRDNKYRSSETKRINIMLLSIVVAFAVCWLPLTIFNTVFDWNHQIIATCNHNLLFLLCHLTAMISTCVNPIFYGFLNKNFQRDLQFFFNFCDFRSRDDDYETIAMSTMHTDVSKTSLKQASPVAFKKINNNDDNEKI
NPY Y1 blocker: blocks the human neuropeptide Y Y1 receptor; actives 1% (n = 200,000); inhibition, % at 3.6 µM; AID 1040; HEK293-CNG Y1 cells, membrane potential fluorescence; NPY at EC95, then isoproterenol; P25929;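 active means inhibition above the campaign mean inhibition of all tested compounds plus 3 SD, cut at about 20% in these data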;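 further: 0% = DMSO wells given NPY plus isoproterenol and 100% = isoproterenol alone without NPY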
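Assay system: HEK293 Y1/CNG channel cell line; Doses: single compound dose of 3.6 µM, 0.4% DMSO; Timing: dye 3 h, compound 60 min room temperature, stimulation 45 min; Technique: Membrane-potential fluorescent dye readout; Measure: % inhibition of NPY effect.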
Numbers without * were called inactive; · = no result given.

SMILES	NPY-Y2 antag	NPY-Y2 PAM-ag	Insulin prom inh	RAM network inh	NPY1 pot ag	NPY Y1 blocker
CCOC(=O)C1=C(C)NC(=O)NC1/C(C)=C/c1ccccc1 (centres undefined)	5	-1	28	1	-2	8
Cc1nn(CC(=O)NC(C)c2ccccc2)c(C)c1[N+](=O)[O-] (centres undefined)	·	-3	25	0	4	5
O=C(c1cccc(Cl)c1)N1CCC(=O)N(C(COCc2cccc(Cl)c2)Cc2ccccc2)CC1 (centres undefined)	8	1	20	9.5*	-18	4
O=C1OC(N2CCN(C/C=C/c3ccccc3)CC2)c2ccccc21 (centres undefined)	0	-6	83*	1	-8	1
CCCCCOC(=O)C(C)Sc1n[nH]c(=O)[nH]c1=O (centres undefined)	·	-20	·	0	7	-1
NC(=O)c1ccc(NCCCN2CCOCC2)c([N+](=O)[O-])c1	·	-1	·	1	-10	0
CC1(C)C([N+](=O)[O-])C(c2ccc(F)cc2)NC(c2ccc(F)cc2)C1[N+](=O)[O-] (centres undefined)	·	-14	·	·	-9	·
O=C(Nc1ccc(Cl)cc1C(=O)Nc1ccc(Br)cn1)c1ccco1	31*	-28	-356	1	-91	21*
COC(=O)C(C)Sc1nc2c(c(=O)[nH]c(=O)n2C)n1CCCc1ccccc1 (centres undefined)	46*	-12	-3	1	-47	46*
Cc1cc(NC(=O)c2cc(-c3ccco3)on2)n(-c2ccccc2)n1	0	11	-61	3	2	3
COc1ccc(Cn2nnnc2C(c2ccccc2Cl)N2CCN(C3CCCC3)CC2)cc1 (centres undefined)	20*	-3	-14	-1	-7	28*
c1ccc(OCc2nc(-c3ccccc3)no2)cc1	5	-19	-50	1	-10	1
COc1ccc(C2NC(=O)NC(c3ccccc3)=C2c2nc3ccccc3s2)cc1 (centres undefined)	7	-1	-50	8.7*	-23	6
COCCCn1c(SCC(=O)Nc2ccc(C(C)=O)cc2)nc2ccccc2c1=O	-7	18	-6	2	16	-11
CCn1cc(Cl)c(C(=O)N2N=C(c3ccc4ccccc4c3)CC2c2ccccc2O)n1 (centres undefined)	4	-3	67*	4	0	2
C/C(CC(=O)Nc1cccnc1)=N\NC(=O)C(C)Oc1ccc(Cl)cc1Cl (centres undefined)	·	4	·	·	0	·
Cc1ccc(CSc2ccc3nnc(-c4cccnc4)n3n2)cc1	9	2	·	2	0	-1
CCc1onc(C)c1C(=O)O	·	-7	·	0	0	0
CCCCCc1cc(O)c2c(C)cc(=O)oc2c1	7	29	·	6	37	-6
COCCn1c(SCC(=O)Nc2cccc(C(=O)OC)c2)nc2ccccc2c1=O	4	5	·	8.8*	-1	-3
Cc1ccc(C2NNC(=O)C2NC(=O)c2ccccc2)cc1 (centres undefined)	4	-5	0	1	-6	3
CNC(=O)c1ccc(-c2sc3nc(N4CCOCC4)c4c(c3c2N)CCCC4)o1	0	-22	·	9.3*	11	3
N#Cc1nc(COc2ccc(F)cc2)oc1N1CCN(Cc2ccccc2)CC1	32*	-17	·	0	-30	34*
O=C(Oc1ccc2c(=O)c(Cl)coc2c1)c1ccncc1	5	-1	82*	0	-32	5
O=C(Nc1ccccc1N1CCN(C(=O)c2ccccc2)CC1)c1ccc(Cl)cc1	·	-16	·	2	-36	16
SMILES	NPY-Y2 antag	NPY-Y2 PAM-ag	Insulin prom inh	RAM network inh	NPY1 pot ag	NPY Y1 blocker
COc1ccc(-n2nnnc2SCC(=O)c2ccc3c(c2)OCCO3)cc1	1	9	79*	6	-14	4
COCCCn1cnc2c(c1=O)c1nc3ccccc3nc1n2-c1ccccc1	2	-17	91*	4	-6	1
COc1ccc(OC)c(NC(=O)CC(NC(C)=O)c2ccccc2)c1 (centres undefined)	·	8	25	0	10	0
CC(=O)Nc1ccc(C(=O)OCC(=O)NCc2ccc(Cl)cc2)cc1	·	-6	21	2	2	-2
Cc1ccc(S(=O)(=O)N(Cc2ccc(Cl)cc2)c2ccccc2C(=O)NCc2ccco2)cc1	32*	-12	·	8.9*	-110	29*
O=S(=O)(c1ccc(S(=O)(=O)N(Cc2ccco2)Cc2ccccc2Cl)cc1)N1CCCC1	5	-15	21	7	-29	3
CCOC(=O)c1ccc(Cl)c(NC(=O)c2cccnc2)c1	·	5	·	1	4	4
CCOC(=O)c1c(C)[nH]c(C)c1C(=O)COC(=O)/C=C/c1ccc(OC(F)F)cc1	1	6	·	8	4	-8
COc1ccc(OC)c(NC(=O)C(=S)NC2CCCCC2)c1	·	2	-71	8.7*	-18	4
CCOc1ccccc1OCC(O)CNC (centres undefined)	0	94*	62	1	106*	-16
Cc1ccccc1NC(=S)N(C)Cc1cccs1	-1	101*	-13	2	104*	-17
CC(C)(C(=O)Nc1nccs1)c1ccccc1	·	-1	20	0	1	0
CC(C)c1cc(C(N)=O)c(NC(=O)C2CCC2)s1	2	2	81*	1	4	-6
Cc1ccc(/C=N/N2C(=O)c3ccccc3NC2c2ccc(C)cc2)cc1 (centres undefined)	5	-1	7	2	2	3
O=C(NN1C(=O)/C(=C/C=C/c2ccccc2)SC1=S)c1ccncc1	·	-16	·	9.3*	-23	13
COC(=O)c1cc(C(=O)NCc2ccccc2)c(=O)[nH]c1C	·	-4	36	0	11	-4
CCSC1=N/C(=C\C=C2/Oc3ccccc3N2CC)C(=O)S1	·	-1	·	·	8	·
CCOC(=O)c1c(-c2ccc(C)o2)csc1NC(=S)NC(=O)c1ccc(F)cc1	2	0	-64	11*	8	-1
COc1ccccc1-n1nnnc1SCc1cc2c(cc1Br)OCO2	10	10	27	9.5*	-16	13
CCOc1cc(/C=N/NC(=O)C(=O)NCc2cccnc2)ccc1O	·	-13	·	1	-11	-2
O=C(O)/C=C/C(=O)NC1CC1	·	-6	36	0	-3	8
CC(C)(C)Nc1nc(N2CCCC2)nc(N2CCCC2)n1	15	11	-29	-1	18	19
CCCN(CCC)C(=O)CSc1nc2ccccc2c(=O)n1C1CCCC1	25*	9	-257	3	-22	29*
O=C(Cc1cccs1)N(Cc1cccs1)C1(C(=O)NC2CCCC2)CCCCC1	50*	-11	-36	0	-16	51*
